Values after ≈ are worked out from the molar mass of the structure shown.

Type in all cases: functional
Experiment [1] deals with Streptococcus pneumoniae. Put plainly: Antibacterial activity against ermB-constitutive resistant Streptococcus pneumoniae after 20 hrs by agar dilution method. An outline of the steps: (§1)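 Agar dilution MIC. Streptococcal strains were pre-cultured on blood agar plates. A 5 µl portion of a cell suspension of about 10^6 CFU/ml was inoculated onto Sensitivity disk agar supplemented with 5% horse blood. Plates were incubated at 37 °C for 20 h, then MIC was read.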
In general terms: In agar dilution, organisms are placed on agar that contains the substance at set levels.

The test system of experiment [2] is Staphylococcus aureus. Nature of the experiment: Antibacterial activity against susceptible Staphylococcus aureus after 20 hrs by agar dilution method. An outline of the steps: (§2)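 Agar dilution MIC. The inoculum came from a seed culture in Sensitivity test broth. A 5 µl portion of a cell suspension of about 10^6 CFU/ml was inoculated onto Sensitivity disk agar supplemented with 5% horse blood. Plates were incubated at 37 °C for 20 h, then MIC was read.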

Experiment [3] has as its system Streptococcus pyogenes. Put plainly: Antibacterial activity against standard Streptococcus pyogenes after 20 hrs by agar dilution method. The method, boiled down: (§3)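 MIC by agar dilution. Strains grown on blood agar plates for seed culture. About 5 µl of a suspension of roughly 10^6 CFU/ml spotted onto Sensitivity disk agar with 5% horse blood. Plates incubated at 37 °C for 20 h, then MIC read.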

In experiment [4] the test system is Streptococcus pneumoniae. Put plainly: Antibacterial activity against mefE efflux-resistant Streptococcus pneumoniae after 20 hrs by agar dilution method. The method, boiled down:
as §1

The subject of experiment [5] is Streptococcus pyogenes. Put plainly: Antibacterial activity against mefE efflux-resistant Streptococcus pyogenes after 20 hrs by agar dilution method. The method, boiled down:
as §1

For experiment [6], the system named is Streptococcus pyogenes. Put plainly: Antibacterial activity against ermB-constitutive resistant Streptococcus pyogenes after 20 hrs by agar dilution method. The method, boiled down: as §1
Experiment [7] concerns Haemophilus influenzae. Nature of the experiment: Antibacterial activity against standard Haemophilus influenzae after 20 hrs by agar dilution method. The method, boiled down: as §3
For another experiment, the system named is Moraxella catarrhalis. Nature of the experiment: Antibacterial activity against standard Moraxella catarrhalis after 20 hrs by agar dilution method. The method, boiled down:
as §3

Experiment [8] has as its system Streptococcus pneumoniae. Put plainly: Antibacterial activity against susceptible Streptococcus pneumoniae after 20 hrs by agar dilution method. An outline of the steps: as §3
In experiment [9] the test system is Staphylococcus aureus. Nature of the experiment: Antibacterial activity against ermC-inducible resistant Staphylococcus aureus after 20 hrs by agar dilution method. The method, boiled down: as §2
Experiment [10] deals with Streptococcus pneumoniae. Nature of the experiment: Antibacterial activity against ermB-inducible resistant Streptococcus pneumoniae after 20 hrs by agar dilution method. An outline of the steps:
as §1

Experiment [11] relates to Staphylococcus aureus. Nature of the experiment: Antibacterial activity against ermB-inducible resistant Staphylococcus aureus after 20 hrs by agar dilution method. The method, boiled down: as §2
Experiment [12] concerns Staphylococcus aureus. Put plainly: Antibacterial activity against ermA-constitutive resistant Staphylococcus aureus after 20 hrs by agar dilution method. The method, boiled down: as §2
Experiment [13] has as its system Haemophilus influenzae. Nature of the experiment: Antibacterial activity against susceptible Haemophilus influenzae after 20 hrs by agar dilution method. An outline of the steps: as §3
Experiment [14] concerns Staphylococcus aureus. Nature of the experiment: Antibacterial activity against standard Staphylococcus aureus after 20 hrs by agar dilution method. An outline of the steps:
as §2

Regarding `CCC(=O)O[C@@H]1CC(=O)O[C@H](C)C[C@H](O)[C@H](N(C)CCCc2ccnc3ccccc23)/C=C/[C@H](OC(C)=O)[C@H](C)C[C@H](CC=O)[C@H](O[C@@H]2O[C@H](C)[C@@H](O[C@H]3C[C@@](C)(O)[C@@H](OC(=O)CC)[C@H](C)O3)[C@H](N(C)C)[C@H]2O)[C@H]1OC`, the MIC was 50 µg/mL (≈ 46.6 µM) with Streptococcus pneumoniae [1]; 0.1 µg/mL (≈ 0.0933 µM) in the experiment with Staphylococcus aureus [2]; 0.05 µg/mL (≈ 0.0466 µM) with Streptococcus pyogenes [3]; 0.025 µg/mL (≈ 0.0233 µM) against Streptococcus pneumoniae [4]; 0.1 µg/mL (≈ 0.0933 µM) in the experiment on Streptococcus pyogenes [5]; greater than 100 µg/mL against Streptococcus pyogenes [6]. Further, the MIC against Haemophilus influenzae [7] is 1.56 µg/mL (≈ 1.45 µM); with Moraxella catarrhalis it was 0.39 µg/mL (≈ 0.364 µM); against Streptococcus pneumoniae [8] it was 0.013 µg/mL (≈ 0.0121 µM); in the experiment with Staphylococcus aureus [9], 0.2 µg/mL (≈ 0.187 µM); with Streptococcus pneumoniae [10], 0.78 µg/mL (≈ 0.727 µM); with Staphylococcus aureus [11], 0.1 µg/mL (≈ 0.0933 µM). Moreover, the MIC against Staphylococcus aureus [12] is greater than 100 µg/mL; in the experiment with Haemophilus influenzae [13], 12.5 µg/mL (≈ 11.7 µM); with Staphylococcus aureus [14], 0.1 µg/mL (≈ 0.0933 µM).

Turning to `CCC(=O)O[C@@H]1CC(=O)O[C@H](C)C[C@H](O)[C@H](N(C)CCCc2cnc3ccccc3c2)/C=C/[C@H](OC(C)=O)[C@H](C)C[C@H](CC=O)[C@H](O[C@@H]2O[C@H](C)[C@@H](O)[C@H](N(C)C)[C@H]2O)[C@H]1OC`, the MIC is greater than 100 µg/mL against Streptococcus pneumoniae [1]; 1.56 µg/mL (≈ 1.79 µM) against Staphylococcus aureus [2]; 0.78 µg/mL (≈ 0.894 µM) in the experiment with Streptococcus pyogenes [3]; 0.39 µg/mL (≈ 0.447 µM) in the experiment with Streptococcus pneumoniae [4]; 3.13 µg/mL (≈ 3.59 µM) in the experiment on Streptococcus pyogenes [5]; greater than 100 µg/mL in the experiment with Streptococcus pyogenes [6]. In addition, the MIC with Haemophilus influenzae [7] was 1.56 µg/mL (≈ 1.79 µM); in the experiment with Moraxella catarrhalis, 0.2 µg/mL (≈ 0.229 µM); against Streptococcus pneumoniae [8], 0.2 µg/mL (≈ 0.229 µM); against Staphylococcus aureus [9], 1.56 µg/mL (≈ 1.79 µM); against Streptococcus pneumoniae [10], greater than 100 µg/mL; with Staphylococcus aureus [11], 1.56 µg/mL (≈ 1.79 µM). Also, the figures for the MIC against Staphylococcus aureus [12], against Haemophilus influenzae [13] and against Staphylococcus aureus [14] were greater than 100 µg/mL, 6.25 µg/mL (≈ 7.17 µM) and 1.56 µg/mL (≈ 1.79 µM), respectively.

In the case of `CCC(=O)O[C@@H]1CC(=O)O[C@H](C)C[C@H](O)[C@H](N(C)CCCc2cccc3ccccc23)/C=C/[C@H](OC(C)=O)[C@H](C)C[C@H](CC=O)[C@H](O[C@@H]2O[C@H](C)[C@@H](O)[C@H](N(C)C)[C@H]2O)[C@H]1OC`, the MIC is greater than 100 µg/mL with Streptococcus pneumoniae [1]; 0.78 µg/mL (≈ 0.895 µM) against Staphylococcus aureus [2]; 0.1 µg/mL (≈ 0.115 µM) with Streptococcus pyogenes [3]; 0.1 µg/mL (≈ 0.115 µM) against Streptococcus pneumoniae [4]; 0.39 µg/mL (≈ 0.448 µM) in the experiment on Streptococcus pyogenes [5]; greater than 100 µg/mL with Streptococcus pyogenes [6]. For the same compound, the MIC is 0.78 µg/mL (≈ 0.895 µM) against Haemophilus influenzae [7]; 0.025 µg/mL (≈ 0.0287 µM) in the experiment with Moraxella catarrhalis; 0.025 µg/mL (≈ 0.0287 µM) with Streptococcus pneumoniae [8]; 0.78 µg/mL (≈ 0.895 µM) against Staphylococcus aureus [9]; 100 µg/mL (≈ 115 µM) in the experiment with Streptococcus pneumoniae [10]; 0.78 µg/mL (≈ 0.895 µM) with Staphylococcus aureus [11]. Moreover, the figures for the MIC in the experiment on Staphylococcus aureus [12], in the experiment with Haemophilus influenzae [13] and in the experiment with Staphylococcus aureus [14] were greater than 100 µg/mL, 3.13 µg/mL (≈ 3.59 µM) and 0.39 µg/mL (≈ 0.448 µM), respectively.

Consider `CCC(=O)O[C@@H]1CC(=O)O[C@H](C)C[C@H](O)[C@H](N(C)CCCCCCc2ccccc2)/C=C/[C@H](OC(C)=O)[C@H](C)C[C@H](CC=O)[C@H](O[C@@H]2O[C@H](C)[C@@H](O[C@H]3C[C@@](C)(O)[C@@H](OC(=O)CC)[C@H](C)O3)[C@H](N(C)C)[C@H]2O)[C@H]1OC`, for which the MIC with Streptococcus pneumoniae [1] was determined as 50 µg/mL (≈ 47 µM); in the experiment on Staphylococcus aureus [2], 0.39 µg/mL (≈ 0.367 µM); against Streptococcus pyogenes [3] it was 0.2 µg/mL (≈ 0.188 µM); in the experiment on Streptococcus pneumoniae [4], 0.2 µg/mL (≈ 0.188 µM); in the experiment on Streptococcus pyogenes [5], 0.2 µg/mL (≈ 0.188 µM); in the experiment with Streptococcus pyogenes [6], 25 µg/mL (≈ 23.5 µM). In addition, the MIC against Haemophilus influenzae [7] came to 6.25 µg/mL (≈ 5.88 µM); with Moraxella catarrhalis it was 0.78 µg/mL (≈ 0.734 µM); against Streptococcus pneumoniae [8] it was 0.1 µg/mL (≈ 0.094 µM); in the experiment with Staphylococcus aureus [9], 0.39 µg/mL (≈ 0.367 µM); against Streptococcus pneumoniae [10] it was 6.25 µg/mL (≈ 5.88 µM); against Staphylococcus aureus [11], 0.2 µg/mL (≈ 0.188 µM). The figures for the MIC against Staphylococcus aureus [12], in the experiment on Haemophilus influenzae [13] and against Staphylococcus aureus [14] were 100 µg/mL (≈ 94 µM), 25 µg/mL (≈ 23.5 µM) and 0.39 µg/mL (≈ 0.367 µM), respectively.

As for `CCC(=O)O[C@@H]1CC(=O)O[C@H](C)C[C@H](O)[C@H](N(C)CCCc2cnc3ccccc3c2)/C=C/[C@H](OC(C)=O)[C@H](C)C[C@H](CC=O)[C@H](O[C@@H]2O[C@H](C)[C@@H](O[C@H]3C[C@@](C)(O)[C@@H](OC(=O)CC)[C@H](C)O3)[C@H](N(C)C)[C@H]2O)[C@H]1OC`, the MIC against Streptococcus pneumoniae [1] is greater than 100 µg/mL; against Staphylococcus aureus [2], 0.39 µg/mL (≈ 0.364 µM); with Streptococcus pyogenes [3] it was 0.1 µg/mL (≈ 0.0933 µM); against Streptococcus pneumoniae [4], 0.1 µg/mL (≈ 0.0933 µM); in the experiment on Streptococcus pyogenes [5], 0.2 µg/mL (≈ 0.187 µM); in the experiment on Streptococcus pyogenes [6], greater than 100 µg/mL. Moreover, the MIC in the experiment on Haemophilus influenzae [7] amounted to 3.13 µg/mL (≈ 2.92 µM); against Moraxella catarrhalis, 0.78 µg/mL (≈ 0.727 µM); with Streptococcus pneumoniae [8] it was 0.05 µg/mL (≈ 0.0466 µM); against Staphylococcus aureus [9], 0.39 µg/mL (≈ 0.364 µM); with Streptococcus pneumoniae [10], 12.5 µg/mL (≈ 11.7 µM); against Staphylococcus aureus [11], 0.2 µg/mL (≈ 0.187 µM). In addition, the MIC in the experiment on Staphylococcus aureus [12] is greater than 100 µg/mL; against Haemophilus influenzae [13], 25 µg/mL (≈ 23.3 µM); against Staphylococcus aureus [14], 0.39 µg/mL (≈ 0.364 µM).
